Tests used:
[1] = target: T1, LIM domain kinase 1 (Homo sapiens, UniProt P53667); experiment: Inhibition of recombinant N-terminal 6His-tagged LIMK1 (unknown origin) expressed in Sf21 cells by HTRF assay using cofilin as a substrate
Target sequence in this assay (P53667 whole entry, the tested form may be a part): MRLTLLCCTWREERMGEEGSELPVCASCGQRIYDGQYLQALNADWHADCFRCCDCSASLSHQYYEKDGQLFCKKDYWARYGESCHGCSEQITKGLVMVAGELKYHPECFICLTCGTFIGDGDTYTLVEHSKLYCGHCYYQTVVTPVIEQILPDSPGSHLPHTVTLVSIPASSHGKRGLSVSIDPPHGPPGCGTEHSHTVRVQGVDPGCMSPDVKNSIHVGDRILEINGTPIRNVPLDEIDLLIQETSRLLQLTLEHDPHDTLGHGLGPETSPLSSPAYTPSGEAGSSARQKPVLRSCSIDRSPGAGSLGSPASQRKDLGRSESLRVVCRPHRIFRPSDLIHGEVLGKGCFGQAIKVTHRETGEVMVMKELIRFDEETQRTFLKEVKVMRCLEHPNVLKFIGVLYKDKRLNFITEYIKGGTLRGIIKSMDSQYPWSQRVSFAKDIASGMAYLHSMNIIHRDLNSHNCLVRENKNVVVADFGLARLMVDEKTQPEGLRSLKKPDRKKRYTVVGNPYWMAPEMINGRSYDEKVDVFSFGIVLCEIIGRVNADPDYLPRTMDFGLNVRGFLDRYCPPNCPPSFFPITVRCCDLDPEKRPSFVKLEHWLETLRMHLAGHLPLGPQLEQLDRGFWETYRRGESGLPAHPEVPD

[2] = target: T1, LIM domain kinase 1; experiment: Inhibition of LIMK1 in human ZR75-1 cells assessed as inhibition of cofilin phosphorylation after 5 hrs; format: cell-based, ZR-75-1
In short: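 p-Cofilin biomarker assay in ZR-75-1 cells, imaged and quantified on a Cellomics array scan instrument.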
Target sequence in this assay (P53667 whole entry, the tested form may be a part): as above

[3] = system: MDA-MB-231; experiment: Antiinvasion activity in human MDA-MB-231-luc cells at 3 uM by matrigel inverse invasion assay; format: functional
In short: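 MDA MB-231-luc cells plated on underside of transwell filter; invasion into matrigel plug (inverse format) scored by confocal microscopy of plug sections. Inhibition = proportion of cells invading beyond 60 µm versus under 60 µm, relative to control; compound at 3 µM.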

[4] = Cytotoxicity against human MDA-MB-231 cells assessed as viable cells at 10 uM; format: cell-based; conditions: read-out: Activity
In short: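 MTT viability assay; cells exposed to 10 µM inhibitor, read-out as % viable cells.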

[5] = system: Liver microsome; experiment: Metabolic stability in human liver microsome assessed per gram of tissue; format: ADME; conditions: microsomes
[6] = target: T2, LIM domain kinase 2 (Homo sapiens, UniProt P53671); experiment: Inhibition of human N-terminal GST-tagged LIMK2
In short: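 LIMK2 activity measured in a lanthabind-format assay.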
Target sequence in this assay (P53671 whole entry, the tested form may be a part): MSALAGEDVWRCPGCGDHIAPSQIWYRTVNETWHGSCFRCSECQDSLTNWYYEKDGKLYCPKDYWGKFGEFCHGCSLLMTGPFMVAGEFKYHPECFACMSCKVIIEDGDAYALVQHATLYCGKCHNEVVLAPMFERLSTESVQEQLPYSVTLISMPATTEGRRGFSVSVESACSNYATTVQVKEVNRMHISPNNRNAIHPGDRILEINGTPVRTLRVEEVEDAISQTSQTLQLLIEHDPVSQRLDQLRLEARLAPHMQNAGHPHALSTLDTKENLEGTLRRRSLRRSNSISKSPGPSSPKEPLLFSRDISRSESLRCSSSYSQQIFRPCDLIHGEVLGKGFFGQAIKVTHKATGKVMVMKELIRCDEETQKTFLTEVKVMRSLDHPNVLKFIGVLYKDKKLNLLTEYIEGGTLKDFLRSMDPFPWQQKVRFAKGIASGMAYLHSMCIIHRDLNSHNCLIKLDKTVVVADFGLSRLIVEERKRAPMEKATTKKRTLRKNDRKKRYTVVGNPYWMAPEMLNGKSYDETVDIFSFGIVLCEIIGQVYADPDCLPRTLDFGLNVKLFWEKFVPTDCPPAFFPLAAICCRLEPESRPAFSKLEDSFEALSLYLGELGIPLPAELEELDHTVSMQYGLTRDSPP

[7] = Metabolic stability in mouse liver microsome assessed per gram of tissue; format: ADME; conditions: microsomes
[8] = target: Serine/threonine-protein kinase 16 (Homo sapiens) (UniProt O75716); conditions: 10 uM
Sequence of Serine/threonine-protein kinase 16 (Homo sapiens) (O75716 whole entry): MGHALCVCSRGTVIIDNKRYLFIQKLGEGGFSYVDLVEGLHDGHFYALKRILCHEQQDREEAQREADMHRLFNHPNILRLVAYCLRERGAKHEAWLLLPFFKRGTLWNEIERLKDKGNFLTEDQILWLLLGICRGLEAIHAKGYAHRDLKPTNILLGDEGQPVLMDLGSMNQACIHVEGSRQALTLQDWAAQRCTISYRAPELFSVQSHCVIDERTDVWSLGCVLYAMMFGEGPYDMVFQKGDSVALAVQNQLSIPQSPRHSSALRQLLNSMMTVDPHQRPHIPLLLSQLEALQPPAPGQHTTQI

[9] = target: 5'-AMP-activated protein kinase catalytic subunit alpha-2 (Homo sapiens) (UniProt P54646); conditions: 10 uM
Sequence of 5'-AMP-activated protein kinase catalytic subunit alpha-2 (Homo sapiens) (P54646 whole entry, looked up): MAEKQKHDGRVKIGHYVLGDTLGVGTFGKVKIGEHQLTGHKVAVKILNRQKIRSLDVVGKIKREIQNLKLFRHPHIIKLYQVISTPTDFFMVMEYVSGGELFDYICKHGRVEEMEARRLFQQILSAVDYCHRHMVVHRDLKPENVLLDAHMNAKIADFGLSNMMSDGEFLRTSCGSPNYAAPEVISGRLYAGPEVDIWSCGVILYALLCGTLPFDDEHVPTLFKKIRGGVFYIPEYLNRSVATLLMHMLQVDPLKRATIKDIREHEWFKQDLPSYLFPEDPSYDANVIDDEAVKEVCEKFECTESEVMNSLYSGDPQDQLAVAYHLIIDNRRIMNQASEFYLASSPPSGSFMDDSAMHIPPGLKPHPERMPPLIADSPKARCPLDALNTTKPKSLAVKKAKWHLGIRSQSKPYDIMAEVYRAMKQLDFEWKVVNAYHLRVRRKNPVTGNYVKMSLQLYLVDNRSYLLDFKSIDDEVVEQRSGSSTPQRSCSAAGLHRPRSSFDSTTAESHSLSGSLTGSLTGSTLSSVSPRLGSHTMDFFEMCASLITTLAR

[10] = target: Cyclin-dependent kinase 7 (Homo sapiens) (UniProt P50613); conditions: 10 uM
Sequence of Cyclin-dependent kinase 7 (Homo sapiens) (P50613 whole entry, the tested form may be a part): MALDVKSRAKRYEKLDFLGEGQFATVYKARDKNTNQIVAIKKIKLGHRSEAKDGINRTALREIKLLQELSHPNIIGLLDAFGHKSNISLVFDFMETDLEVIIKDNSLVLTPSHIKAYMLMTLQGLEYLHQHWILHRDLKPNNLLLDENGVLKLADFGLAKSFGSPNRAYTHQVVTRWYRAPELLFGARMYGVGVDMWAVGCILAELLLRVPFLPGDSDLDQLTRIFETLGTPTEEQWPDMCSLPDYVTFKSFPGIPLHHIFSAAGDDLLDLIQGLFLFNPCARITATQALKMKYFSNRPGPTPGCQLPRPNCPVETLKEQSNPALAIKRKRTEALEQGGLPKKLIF

[11] = target: T2, LIM domain kinase 2; conditions: 10 uM
Target sequence in this assay (P53671 whole entry, looked up, the tested form may be a part): as the sequence (P53671 whole entry, the tested form may be a part) above

[12] = target: Cyclin-dependent kinase 2 (Homo sapiens) (UniProt P24941); conditions: 10 uM
[13] = target: Serine/threonine-protein kinase PAK 3 (Homo sapiens) (UniProt O75914); conditions: 10 uM
Sequence of Serine/threonine-protein kinase PAK 3 (Homo sapiens) (O75914 whole entry, looked up): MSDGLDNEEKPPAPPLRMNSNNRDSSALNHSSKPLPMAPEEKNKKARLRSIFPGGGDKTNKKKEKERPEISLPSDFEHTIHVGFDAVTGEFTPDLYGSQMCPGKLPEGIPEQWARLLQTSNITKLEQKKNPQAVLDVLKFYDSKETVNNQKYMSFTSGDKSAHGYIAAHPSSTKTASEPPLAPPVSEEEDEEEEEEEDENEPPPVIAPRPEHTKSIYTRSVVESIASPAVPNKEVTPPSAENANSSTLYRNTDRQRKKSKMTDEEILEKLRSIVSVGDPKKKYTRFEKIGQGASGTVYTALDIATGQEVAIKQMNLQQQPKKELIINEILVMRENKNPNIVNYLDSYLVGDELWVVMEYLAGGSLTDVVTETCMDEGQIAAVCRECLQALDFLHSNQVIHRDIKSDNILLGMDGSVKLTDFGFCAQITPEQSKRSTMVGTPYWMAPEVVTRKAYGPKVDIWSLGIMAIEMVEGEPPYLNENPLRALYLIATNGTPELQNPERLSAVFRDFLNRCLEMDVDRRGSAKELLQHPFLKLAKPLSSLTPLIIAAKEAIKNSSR

[14] = target: T3, Cyclin-dependent kinase-like 2 (Homo sapiens) (UniProt Q92772); conditions: 10 uM
T3 sequence (whole entry): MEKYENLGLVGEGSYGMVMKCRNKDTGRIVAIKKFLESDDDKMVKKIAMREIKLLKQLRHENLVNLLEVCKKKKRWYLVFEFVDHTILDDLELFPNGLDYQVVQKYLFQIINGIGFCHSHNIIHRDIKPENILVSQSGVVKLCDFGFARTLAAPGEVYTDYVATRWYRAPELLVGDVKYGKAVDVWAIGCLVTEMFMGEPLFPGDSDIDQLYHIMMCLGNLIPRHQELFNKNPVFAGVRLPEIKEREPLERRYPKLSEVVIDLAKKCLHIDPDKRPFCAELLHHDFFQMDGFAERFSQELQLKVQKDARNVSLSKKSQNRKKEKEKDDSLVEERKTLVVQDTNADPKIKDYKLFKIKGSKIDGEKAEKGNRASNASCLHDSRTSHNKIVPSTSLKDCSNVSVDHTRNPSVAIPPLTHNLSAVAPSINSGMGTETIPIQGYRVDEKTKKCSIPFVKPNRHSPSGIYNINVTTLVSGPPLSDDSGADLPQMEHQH

[15] = target: T4, Phosphatidylinositol 5-phosphate 4-kinase type-2 gamma (Homo sapiens) (UniProt Q8TBX8); conditions: 10 uM
T4 sequence (whole entry): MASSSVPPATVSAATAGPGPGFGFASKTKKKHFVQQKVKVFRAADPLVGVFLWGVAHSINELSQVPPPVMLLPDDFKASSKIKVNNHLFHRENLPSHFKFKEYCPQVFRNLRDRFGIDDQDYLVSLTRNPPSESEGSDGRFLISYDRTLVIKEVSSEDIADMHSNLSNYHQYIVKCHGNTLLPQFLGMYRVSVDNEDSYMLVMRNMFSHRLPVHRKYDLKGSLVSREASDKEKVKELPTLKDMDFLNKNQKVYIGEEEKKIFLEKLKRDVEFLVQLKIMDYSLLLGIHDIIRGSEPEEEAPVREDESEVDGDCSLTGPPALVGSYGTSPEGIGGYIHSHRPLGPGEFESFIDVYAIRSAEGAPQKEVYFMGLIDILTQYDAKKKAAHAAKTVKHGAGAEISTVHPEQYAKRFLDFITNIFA

[16] = target: 5'-AMP-activated protein kinase catalytic subunit alpha-1 (Homo sapiens) (UniProt Q13131); conditions: 10 uM
Sequence of 5'-AMP-activated protein kinase catalytic subunit alpha-1 (Homo sapiens) (Q13131 whole entry, looked up, the tested form may be a part): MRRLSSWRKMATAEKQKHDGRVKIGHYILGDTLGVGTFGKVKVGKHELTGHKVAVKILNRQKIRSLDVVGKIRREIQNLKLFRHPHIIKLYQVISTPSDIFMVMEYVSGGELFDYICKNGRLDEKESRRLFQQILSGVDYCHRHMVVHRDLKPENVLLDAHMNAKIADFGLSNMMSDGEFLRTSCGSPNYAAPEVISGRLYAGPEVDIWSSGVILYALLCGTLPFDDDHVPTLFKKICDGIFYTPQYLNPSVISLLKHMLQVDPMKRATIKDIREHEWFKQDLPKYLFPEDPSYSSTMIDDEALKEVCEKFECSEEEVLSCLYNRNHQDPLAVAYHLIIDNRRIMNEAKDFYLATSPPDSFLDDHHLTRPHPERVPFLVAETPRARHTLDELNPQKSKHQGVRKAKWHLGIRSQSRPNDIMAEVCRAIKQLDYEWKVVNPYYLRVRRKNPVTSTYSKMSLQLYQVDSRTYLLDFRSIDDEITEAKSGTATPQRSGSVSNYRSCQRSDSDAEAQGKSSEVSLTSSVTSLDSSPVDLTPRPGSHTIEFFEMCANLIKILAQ

[17] = target: T1, LIM domain kinase 1; conditions: 10 uM
Target sequence in this assay (P53667 whole entry, looked up, the tested form may be a part): as the sequence (P53667 whole entry, the tested form may be a part) above

[18] = target: Cyclin-dependent kinase 18 (Homo sapiens) (UniProt Q07002); conditions: 10 uM
Sequence of Cyclin-dependent kinase 18 (Homo sapiens) (Q07002 whole entry, the tested form may be a part): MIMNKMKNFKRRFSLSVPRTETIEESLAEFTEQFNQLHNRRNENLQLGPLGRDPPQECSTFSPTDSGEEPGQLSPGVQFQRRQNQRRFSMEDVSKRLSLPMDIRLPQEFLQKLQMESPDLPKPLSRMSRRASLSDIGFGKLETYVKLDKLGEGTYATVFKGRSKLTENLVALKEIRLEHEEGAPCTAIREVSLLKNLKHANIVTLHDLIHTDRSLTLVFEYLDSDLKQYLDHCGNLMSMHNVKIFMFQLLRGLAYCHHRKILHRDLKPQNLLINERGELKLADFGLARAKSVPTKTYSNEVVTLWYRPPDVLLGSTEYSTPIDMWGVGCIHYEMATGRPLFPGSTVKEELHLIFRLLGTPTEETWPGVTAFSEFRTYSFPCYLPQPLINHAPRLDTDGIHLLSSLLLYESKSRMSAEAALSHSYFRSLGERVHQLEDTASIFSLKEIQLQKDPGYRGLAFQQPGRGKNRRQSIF

[19] = target: T5, Discoidin domain-containing receptor 2 (Homo sapiens) (UniProt Q16832); conditions: 10 uM
T5 sequence (whole entry): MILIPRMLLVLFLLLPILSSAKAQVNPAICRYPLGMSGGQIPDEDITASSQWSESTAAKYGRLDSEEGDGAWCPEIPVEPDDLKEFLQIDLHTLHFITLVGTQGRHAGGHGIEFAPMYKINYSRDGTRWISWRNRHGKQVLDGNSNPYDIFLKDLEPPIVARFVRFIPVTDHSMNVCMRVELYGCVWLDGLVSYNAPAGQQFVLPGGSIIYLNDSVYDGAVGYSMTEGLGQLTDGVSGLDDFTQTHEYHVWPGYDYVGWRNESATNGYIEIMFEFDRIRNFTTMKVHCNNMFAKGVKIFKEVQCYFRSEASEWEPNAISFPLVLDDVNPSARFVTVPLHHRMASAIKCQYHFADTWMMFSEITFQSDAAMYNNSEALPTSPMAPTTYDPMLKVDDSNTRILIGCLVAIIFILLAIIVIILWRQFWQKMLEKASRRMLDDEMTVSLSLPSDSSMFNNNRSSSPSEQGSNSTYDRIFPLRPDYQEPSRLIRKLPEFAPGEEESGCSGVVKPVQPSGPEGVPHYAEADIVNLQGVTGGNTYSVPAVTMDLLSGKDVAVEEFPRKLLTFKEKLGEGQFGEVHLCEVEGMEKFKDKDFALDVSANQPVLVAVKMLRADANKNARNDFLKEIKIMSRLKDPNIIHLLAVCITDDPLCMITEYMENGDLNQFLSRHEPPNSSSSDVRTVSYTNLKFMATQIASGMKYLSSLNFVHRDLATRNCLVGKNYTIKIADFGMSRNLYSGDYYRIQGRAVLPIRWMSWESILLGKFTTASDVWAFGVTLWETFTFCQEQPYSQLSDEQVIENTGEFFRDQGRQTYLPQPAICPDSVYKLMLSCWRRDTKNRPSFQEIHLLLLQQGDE

[20] = target: T6, Mitogen-activated protein kinase 15 (Homo sapiens) (UniProt Q8TD08); conditions: 10 uM
T6 sequence (whole entry): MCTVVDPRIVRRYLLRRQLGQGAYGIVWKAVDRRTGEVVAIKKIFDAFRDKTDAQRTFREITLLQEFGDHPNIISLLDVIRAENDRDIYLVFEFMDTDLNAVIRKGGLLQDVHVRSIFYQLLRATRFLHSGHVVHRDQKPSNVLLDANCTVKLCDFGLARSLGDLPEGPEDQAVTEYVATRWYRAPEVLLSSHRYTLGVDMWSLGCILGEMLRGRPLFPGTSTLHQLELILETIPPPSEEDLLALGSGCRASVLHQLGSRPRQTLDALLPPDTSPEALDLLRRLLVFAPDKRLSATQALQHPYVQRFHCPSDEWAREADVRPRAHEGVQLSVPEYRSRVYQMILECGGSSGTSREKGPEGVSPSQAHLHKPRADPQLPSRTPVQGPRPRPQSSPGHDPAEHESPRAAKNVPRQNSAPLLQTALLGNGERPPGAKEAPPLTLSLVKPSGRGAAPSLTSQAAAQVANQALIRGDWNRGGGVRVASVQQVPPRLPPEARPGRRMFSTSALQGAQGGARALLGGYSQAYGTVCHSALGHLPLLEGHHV

[21] = target: T7, Serine/threonine-protein kinase MAK (Homo sapiens) (UniProt P20794); conditions: 10 uM
T7 sequence (whole entry): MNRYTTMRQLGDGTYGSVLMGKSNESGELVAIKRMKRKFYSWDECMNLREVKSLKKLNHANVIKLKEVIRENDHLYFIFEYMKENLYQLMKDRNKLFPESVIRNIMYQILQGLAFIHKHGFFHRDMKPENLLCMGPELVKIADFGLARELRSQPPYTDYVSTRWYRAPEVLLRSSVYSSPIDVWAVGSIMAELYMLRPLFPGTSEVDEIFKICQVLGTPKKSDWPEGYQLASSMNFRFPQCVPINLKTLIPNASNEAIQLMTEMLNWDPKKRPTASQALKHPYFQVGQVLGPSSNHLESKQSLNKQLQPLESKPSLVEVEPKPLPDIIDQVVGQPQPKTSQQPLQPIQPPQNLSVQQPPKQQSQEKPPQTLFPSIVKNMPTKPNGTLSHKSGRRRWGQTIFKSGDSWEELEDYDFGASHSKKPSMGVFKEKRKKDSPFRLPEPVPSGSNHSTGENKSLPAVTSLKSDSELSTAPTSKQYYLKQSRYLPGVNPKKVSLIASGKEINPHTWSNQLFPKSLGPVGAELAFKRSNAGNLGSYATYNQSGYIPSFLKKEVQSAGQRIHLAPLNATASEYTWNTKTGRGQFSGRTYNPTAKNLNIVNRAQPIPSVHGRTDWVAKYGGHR

Row | SMILES | IC50 [1] [nM] | IC50 [2] [nM] | further results
1 | CCCNc1ncc(-c2ccncc2)s1 | 19000 |  | 
2 | C[C@H](Nc1ncc(-c2ccncc2-c2ccccc2Cl)s1)c1ccccc1 | 40 | 9200 | 
3 | CCCNc1ncc(-c2ccncc2-c2ccc(Cl)cc2)s1 | 620 |  | 
4 | C=CCNc1nc(N)c(C(=O)c2ccc3c(c2)OCO3)s1 | 4000 |  | 
5 | Clc1ccccc1-c1cnccc1-c1cnc(Nc2ccccc2)s1 | 3 | 600 | 
6 | CCCNc1ncc(-c2cnccc2-c2ccccc2Cl)s1 | 574 |  | 
7 | CC(C)CNc1ncc(-c2ccncc2-c2ccccc2Cl)s1 | 5 | 1500 | inhibition at 3 µM [3]: 34%; viability at 10 µM [4]: 88%
8 | CCCNc1ncc(-c2ccncc2-c2ccc(OC)cc2C(F)(F)F)s1 | 13 | 2500 | 
9 | CCCNc1ncc(-c2ccncc2-c2ccccc2C)s1 | 82 | 11500 | 
10 | CCCN(C)c1ncc(-c2ccncc2-c2ccccc2Cl)s1 | 3100 |  | 
11 | CCNc1ncc(-c2ccncc2-c2ccccc2Cl)s1 | 120 | 14000 | 
12 | Cc1ccc(-c2cnccc2-c2cnc(NC(=O)C(C)C)s2)c(Cl)c1 | 1 |  | inhibition at 3 µM [3]: 48%; Stability [5]: 8.3 mL/min; viability at 10 µM [4]: 131%; IC50 [6]: 3 nM; Stability [7]: 19.4 mL/min
13 | CCCNc1ncc(-c2ccncc2-c2ccccc2Cl)s1 | 15 | 3800 | 
14 | CCCNc1ncc(-c2cccnc2-c2ccccc2Cl)s1 | 327 |  | 
15 | CCCNc1ncc(-c2ccncc2-c2ccccc2C(C)C)s1 | 3300 |  | 
16 | Nc1ncc(-c2ccncc2-c2ccccc2Cl)s1 | 270 | > 30000 | 
17 | COc1ccc(-c2cnccc2-c2cnc(NC(=O)C(C)C)s2)c(C(F)(F)F)c1 |  | 2000 | inhibition [8]: > 90%; inhibition [9]: > 90%; inhibition [10]: > 90%; inhibition at 3 µM [3]: 52%; inhibition [11]: > 90%; Stability [5]: 3.7 mL/min; viability at 10 µM [4]: 106%; inhibition [12]: > 90%; inhibition [13]: > 90%; IC50 [6]: 48 nM; inhibition [14]: > 90%; inhibition [15]: > 90%; inhibition [16]: > 90%; inhibition [17]: > 90%; Stability [7]: 5.2 mL/min; inhibition [18]: > 90%; inhibition [19]: > 90%; inhibition [20]: > 90%; inhibition [21]: > 90%
18 | C[C@@H](Nc1ncc(-c2ccncc2-c2ccccc2Cl)s1)c1ccccc1 | 4 | 2100 | 
19 | CCCNc1ncc(-c2ccncc2-c2ccccc2)s1 | 850 |  | 
20 | CCCNc1ncc(-c2ccncc2-c2cccc(Cl)c2)s1 | 500 |  | 
21 | CCCNc1ncc(-c2ncccc2-c2ccccc2Cl)s1 | ≥ 30000 |  | 
22 | CC(=O)Nc1ncc(-c2ccncc2-c2ccccc2Cl)s1 | 20 | 1400 | 
23 | CCCNc1ncc(-c2ccncc2-c2ccccc2C(F)(F)F)s1 | 37 | 2200 | 
24 | CC(C)C(=O)Nc1ncc(-c2ccncc2-c2ccccc2Cl)s1 | 3 | 800 | 
